Common to all, as to type: functional
Experiment [1] relates to Cryptococcus neoformans. Nature of the experiment: Antifungal activity against Cryptococcus neoformans after 2 to 7 days by serial plate dilution method. An outline of the steps:
(§1)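 Compounds dissolved as DMSO stocks and serially diluted in RPMI 1640 buffered with MOPS, giving final concentrations of 128–0.25. Individual fungal inoculum added to each well. Incubated in triplicate at 37 °C for 2–7 days. MIC read as the lowest concentration with no visible growth. Amphotericin B and fluconazole served as positive controls.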

The test system of experiment [2] is Epidermophyton floccosum. Nature of the experiment: Antifungal activity against Epidermophyton floccosum after 2 to 7 days by serial plate dilution method. In outline: as §1
Experiment [3] has as its system Mucor racemosus. The experiment can be described thus: Antifungal activity against Mucor racemosus after 2 to 7 days by serial plate dilution method.
Experiment [4] deals with Nannizzia gypsea. Nature of the experiment: Antifungal activity against Microsporum gypseum after 2 to 7 days by serial plate dilution method. An outline of the steps: as §1
In experiment [5] the test system is Candida albicans. Nature of the experiment: Antifungal activity against Candida albicans after 2 to 7 days by serial plate dilution method. In outline: as §1

Molecules are shown by their SMILES. ≈ marks a conversion by molar mass, not a printed value.

On to `Cc1cc(C)c2c(c1)C(=O)CC(c1c[nH]c3ccc(Cl)cc13)S2` (stereo not given), for which the MIC – broadly, the lowest concentration that inhibits growth of the organism – in experiment [1] came to 16 µg/mL (≈ 46.8 µM); in experiment [2], 16 µg/mL (≈ 46.8 µM); in experiment [3], 32 µg/mL (≈ 93.6 µM); in experiment [4], 16 µg/mL (≈ 46.8 µM); in experiment [5], 32 µg/mL (≈ 93.6 µM).

Turning to `Cc1ccc2c(c1)C(=O)CC(c1c[nH]c3ccccc13)S2` (stereo not given), the MIC was 32 µg/mL (≈ 109 µM) in experiment [1]; > 128 µg/mL in experiment [2]; 128 µg/mL (≈ 436 µM) in experiment [3]; > 128 µg/mL in experiment [4]; 128 µg/mL (≈ 436 µM) in experiment [5].

Regarding `Cn1cc(C2CC(=O)c3cc(Cl)ccc3S2)c2ccccc21` (stereo not given), the MIC in experiment [1] came to 128 µg/mL (≈ 390 µM); in experiment [2] it was 128 µg/mL (≈ 390 µM); in experiment [3], 32 µg/mL (≈ 97.6 µM); in experiment [4] it was 128 µg/mL (≈ 390 µM); in experiment [5] it was 64 µg/mL (≈ 195 µM).

Turning to `O=C1CC(c2c[nH]c3ccccc23)Sc2ccc(Cl)cc21` (stereo not given), the MIC in experiment [1] came to 32 µg/mL (≈ 102 µM); in experiment [2], 32 µg/mL (≈ 102 µM); in experiment [3], 64 µg/mL (≈ 204 µM); in experiment [4], 64 µg/mL (≈ 204 µM); in experiment [5] it was 64 µg/mL (≈ 204 µM).

On to `O=C1CC(c2c[nH]c3ccc(Cl)cc23)Sc2ccc(Cl)cc21` (stereo not given), for which the MIC in experiment [1] was determined as 4 µg/mL (≈ 11.5 µM); in experiment [2], 8 µg/mL (≈ 23 µM); in experiment [3] it was 8 µg/mL (≈ 23 µM); in experiment [4], 16 µg/mL (≈ 45.9 µM); in experiment [5] it was 64 µg/mL (≈ 184 µM).

In the case of `O=C1CC(c2c[nH]c3ccccc23)Sc2ccc(F)cc21` (stereo not given), the MIC in experiment [1] stood at 64 µg/mL (≈ 215 µM); in experiment [2], 32 µg/mL (≈ 108 µM); in experiment [3] it was 32 µg/mL (≈ 108 µM); in experiment [4], 32 µg/mL (≈ 108 µM); in experiment [5] it was 128 µg/mL (≈ 430 µM).

`Cc1cccc2c1SC(c1cn(C)c3ccccc13)CC2=O` (stereo not given): the MIC in experiment [1] worked out at 32 µg/mL (≈ 104 µM); in experiment [2], 64 µg/mL (≈ 208 µM); in experiment [3] it was 64 µg/mL (≈ 208 µM); in experiment [4], 32 µg/mL (≈ 104 µM); in experiment [5], 128 µg/mL (≈ 416 µM).

`Cc1cc(C)c2c(c1)C(=O)CC(c1c[nH]c3ccc(O)cc13)S2` (stereo not given): the MIC in experiment [1] was 16 µg/mL (≈ 49.5 µM); in experiment [2], 16 µg/mL (≈ 49.5 µM); in experiment [3], 32 µg/mL (≈ 98.9 µM); in experiment [4] it was 16 µg/mL (≈ 49.5 µM); in experiment [5], 64 µg/mL (≈ 198 µM).

Consider `O=C1CC(c2c[nH]c3ccccc23)Sc2c(F)cccc21` (stereo not given), for which the MIC in experiment [1] turned out to be 16 µg/mL (≈ 53.8 µM); in experiment [2], 8 µg/mL (≈ 26.9 µM); in experiment [3], 32 µg/mL (≈ 108 µM); in experiment [4], 8 µg/mL (≈ 26.9 µM); in experiment [5], 32 µg/mL (≈ 108 µM).

As for `C[C@@H]1[C@H](O)[C@@H](C)/C=C/C=C/C=C/C=C/C=C/C=C/C=C/[C@H](O[C@@H]2O[C@H](C)[C@@H](O)[C@H](N)[C@@H]2O)C[C@@H]2O[C@](O)(C[C@@H](O)C[C@@H](O)[C@H](O)CC[C@@H](O)C[C@@H](O)CC(=O)O[C@H]1C)C[C@H](O)[C@H]2C(=O)O` [AMPHOTERICIN B], the MIC came out at 4 µg/mL (≈ 4.33 µM) in experiment [1]; 2 µg/mL (≈ 2.16 µM) in experiment [2]; 4 µg/mL (≈ 4.33 µM) in experiment [3]; 2 µg/mL (≈ 2.16 µM) in experiment [4]; 2 µg/mL (≈ 2.16 µM) in experiment [5].

Take `OC(Cn1cncn1)(Cn1cncn1)c1ccc(F)cc1F` [FLUCONAZOLE]: the MIC in experiment [1] worked out at 8 µg/mL (≈ 26.1 µM); in experiment [2], 32 µg/mL (≈ 104 µM); in experiment [3] it was 32 µg/mL (≈ 104 µM); in experiment [4] it was 64 µg/mL (≈ 209 µM); in experiment [5], 32 µg/mL (≈ 104 µM).

Regarding `Cc1cccc2c1SC(c1c[nH]c3ccccc13)CC2=O` (stereo not given), the minimal inhibitory concentration (MIC) in experiment [1] worked out at 64 µg/mL (≈ 218 µM); in experiment [2], 128 µg/mL (≈ 436 µM); in experiment [3] it was 64 µg/mL (≈ 218 µM); in experiment [4], 64 µg/mL (≈ 218 µM); in experiment [5] it was 64 µg/mL (≈ 218 µM).

Turning to `O=C1CC(c2c[nH]c3ccc(Cl)cc23)Sc2c(F)cccc21` (stereo not given), the MIC in experiment [1] is 4 µg/mL (≈ 12.1 µM); in experiment [2], 4 µg/mL (≈ 12.1 µM); in experiment [3] it was 8 µg/mL (≈ 24.1 µM); in experiment [4], 8 µg/mL (≈ 24.1 µM); in experiment [5] it was 32 µg/mL (≈ 96.4 µM).

With `Cc1cc(C)c2c(c1)C(=O)CC(c1c[nH]c3ccccc13)S2` (stereo not given), the MIC stood at 32 µg/mL (≈ 104 µM) in experiment [1]; 128 µg/mL (≈ 416 µM) in experiment [2]; 128 µg/mL (≈ 416 µM) in experiment [3]; 64 µg/mL (≈ 208 µM) in experiment [4]; 64 µg/mL (≈ 208 µM) in experiment [5].

For the molecule `Cc1cc2c(cc1F)SC(c1c[nH]c3ccccc13)CC2=O` (stereo not given), the MIC in experiment [1] was 64 µg/mL (≈ 206 µM); in experiment [2], 64 µg/mL (≈ 206 µM); in experiment [3] it was 128 µg/mL (≈ 411 µM); in experiment [4], 64 µg/mL (≈ 206 µM); in experiment [5], > 128 µg/mL.

With `O=C1CC(c2c[nH]c3ccc(O)cc23)Sc2c(F)cccc21` (stereo not given), the MIC amounted to 8 µg/mL (≈ 25.5 µM) in experiment [1]; 4 µg/mL (≈ 12.8 µM) in experiment [2]; 16 µg/mL (≈ 51.1 µM) in experiment [3]; 16 µg/mL (≈ 51.1 µM) in experiment [4]; 16 µg/mL (≈ 51.1 µM) in experiment [5].

Take `Cn1cc(C2CC(=O)c3cccc(Cl)c3S2)c2ccccc21` (stereo not given): the MIC in experiment [1] was 64 µg/mL (≈ 195 µM); in experiment [2], 32 µg/mL (≈ 97.6 µM); in experiment [3], 32 µg/mL (≈ 97.6 µM); in experiment [4] it was 32 µg/mL (≈ 97.6 µM); in experiment [5] it was 32 µg/mL (≈ 97.6 µM).

For the origin of these results see ChEMBL document CHEMBL3352045, “Ionic liquid catalyzed synthesis of 2-(indole-3-yl)-thiochroman-4-ones and their novel antifungal activities” (2015).
